As a reminder, the EC50 is the concentration giving half of the maximal effect. One may read the fraction unbound as the share of the substance not bound to proteins or other matrix. A higher fraction unbound goes with much free substance. By logD is commonly meant lipophilicity at a set pH, counting ionised and neutral species. As usually defined, the solubility is the concentration that dissolves in the medium under given conditions. A lower solubility goes with a poorly soluble substance.

This is an account of results in ChEMBL document CHEMBL4609978, “Synthesis and evaluation of 2'-dihalo ribonucleotide prodrugs with activity against hepatitis C virus” (Bioorg Med Chem, 2020).

Data set [1] can be described thus: Prodrug conversion in Beagle dog liver assessed as nucleotide triphosphate level at 1 mg/kg, po qd for 4 days co-dosed with 5 mg/kg sofosbuvir and measured at 24 hrs post-last dose by LC-MS/MS analysis. The format is ADME, organism-based, Canis lupus familiaris. The following applies: in vivo. Summed up:
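Beagle dogs (3 per time point) dosed orally once daily for 4 days with prodrug (1 or 5 mg/kg) in EtOH:PEG-400:Phosal 53 MCT (10:30:60, w/w) together with sofosbuvir 5 mg/kg; liver biopsy 24 h after final dose, flash frozen, triphosphate by LC-MS/MS.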

Data set [2] in a line: Prodrug conversion in Beagle dog liver assessed as nucleotide triphosphate level at 5 mg/kg, po qd for 4 days and measured at 24 hrs post-last dose by LC-MS/MS analysis. The format is ADME, organism-based, Canis lupus familiaris. Conditions: in vivo.
The nature of data set [3]: Intrinsic clearance in human hepatocytes. The following applies: read-out: CLH (converted). The format is ADME, cell-based, Hepatocyte.
Data set [4] concerns Hepatitis C virus. The experiment in a line: Antiviral activity against HCV genotype 1a H77 infected in human HuH7 replicon cells assessed as inhibition of viral replication after 3 days by luciferase reporter gene assay. Format: functional, organism-based, Hepacivirus hominis. The following applies: subtype 1a H77, Huh-7, 72 h. The method, boiled down: (§1)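 Stable subgenomic replicon cell lines (genotype 1a-H77 or 1b-Con1) carrying a luciferase reporter; compounds added in DMEM with 5% FBS, cells incubated 3 days with or without compound, then lysed and luciferase activity read; EC50 from nonlinear regression fit to 4-parameter logistic equation.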
A general note: A replicon is a self-replicating genome or part of one, used to study replication in cells.

Data set [5] in a line: Unbound drug level in dog plasma. Format: ADME, cell-free, Canis lupus familiaris.
The nature of data set [6]: Prodrug conversion in Beagle dog liver assessed as increase in nucleotide triphosphate level at 5 mg/kg, po co-dosed with 5 mg/kg sofosbuvir measured after 24 hrs by LC-MS/MS analysis relative to sofosbuvir. The format is ADME, organism-based, Canis lupus familiaris. Conditions: in vivo. Summed up: (§2)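 Beagle dogs (3 per time point) given single oral prodrug 5 mg/kg in EtOH:PEG-400:Phosal 53 MCT (10:30:60, w/w), cassette-dosed with sofosbuvir 5 mg/kg as internal standard; liver biopsies at 4 or 24 h, flash frozen, triphosphate measured by LC-MS/MS.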

A short description of data set [7]: Prodrug conversion in human primary hepatocytes assessed as nucleotide triphosphate level at 100 uM incubated for 4 hrs followed by compound wash-out for 20 hrs and measured following 4 hrs incubation period by LC-MS/MS analysis. The format is ADME, cell-based, Hepatocyte. Summed up: (§3)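 Cryopreserved primary human hepatocytes plated ~55,000 viable cells/well on collagen, medium changed after 4–6 h to Williams E maintenance medium with Geltrex 0.35 mg/mL, overnight at 37 °C; prodrug 100 µM for 4 h, then washed; second plate held a further 20 h drug-free; cells washed with ice-cold HBSS, triphosphate measured by LC-MS/MS at 4 or 24 h.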

The nature of data set [8]: Prodrug conversion in Beagle dog liver assessed as nucleotide triphosphate level at 5 mg/kg, po administered as single dose measured after 24 hrs by LC-MS/MS analysis. The format is ADME, organism-based, Canis lupus familiaris. The following applies: in vivo.
Data set [9] deals with Hepatitis C virus. The experiment in a line: Antiviral activity against HCV genotype 1b Con1 over expressing CES1 infected in human HuH7 replicon cells assessed as inhibition of viral replication after 3 days by luciferase reporter gene assay. Format: functional, organism-based, Hepacivirus hominis. The following applies: subtype 1b Con1, Huh-7, 72 h.
Data set [10] is described as follows: Prodrug conversion in Beagle dog liver assessed as increase in nucleotide triphosphate level at 5 mg/kg, po co-dosed with 5 mg/kg sofosbuvir measured after 4 hrs by LC-MS/MS analysis relative to sofosbuvir. The format is ADME, organism-based, Canis lupus familiaris. The following applies: in vivo. The method, boiled down: as §2
Data set [11] can be described thus: Distribution coefficient, logD of compound by HT-LCMS analysis. The format is physicochemical. The following applies: octanol/water.
Data set [12] can be described thus: Prodrug conversion in Beagle dog liver assessed as nucleotide triphosphate level at 5 mg/kg, po administered as single dose measured after 4 hrs by LC-MS/MS analysis. Format: ADME, organism-based, Canis lupus familiaris. The following applies: in vivo.
The nature of data set [13]: Unbound drug level in human plasma. The format is ADME, cell-free.
A short description of data set [14]: Intrinsic clearance in dog hepatocytes. Format: ADME, cell-based, Canis lupus familiaris, Hepatocyte. The following applies: read-out: CLH (converted).
Data set [15] can be described thus: Prodrug conversion in human primary hepatocytes assessed as increase in nucleotide triphosphate level at 100 uM incubated for 4 hrs followed by compound wash-out for 20 hrs and measured following 4 hrs incubation period by LC-MS/MS analysis relative to sofosbuvir. The format is ADME, cell-based, Hepatocyte.
A short description of data set [16]: Stability in human plasma assessed as parent compound remaining after 4 hrs. The format is ADME, cell-free. The following applies: read-out: Stability. Summed up: (§4)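 Prodrug incubated 4 h at 37 °C in dog or human plasma; result given as percent parent remaining.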
Data set [17] is described as follows: Prodrug conversion in Beagle dog liver assessed as nucleotide triphosphate level at 5 mg/kg, po co-dosed with 5 mg/kg sofosbuvir measured after 4 hrs by LC-MS/MS analysis. Conditions: in vivo. The format is ADME, organism-based, Canis lupus familiaris. The method, boiled down:
as §2

Data set [18] can be described thus: Prodrug conversion in Beagle dog liver assessed as nucleotide triphosphate level at 5 mg/kg, po co-dosed with 5 mg/kg sofosbuvir measured after 24 hrs by LC-MS/MS analysis. Format: ADME, organism-based, Canis lupus familiaris. The following applies: in vivo. The method, boiled down: as §2
Data set [19] in a line: Aqueous solubility of compound in pH 7.4 phosphate buffer. Format: physicochemical.
The nature of data set [20]: Prodrug conversion in human primary hepatocytes assessed as nucleotide triphosphate level at 100 uM incubated for 4 hrs and followed by compound washout for 20 hrs and measured following 24 hrs incubation period by LC-MS/MS analysis. The format is ADME, cell-based, Hepatocyte. Summed up:
as §3

A short description of data set [21]: Stability in dog plasma assessed as parent compound remaining after 4 hrs. The following applies: read-out: Stability. The format is ADME, cell-free, Canis lupus familiaris. Summed up:
as §4

Data set [22] deals with Hepatitis C virus. The experiment in a line: Antiviral activity against HCV genotype 1b Con1 infected in human HuH7 replicon cells assessed as inhibition of viral replication after 3 days by luciferase reporter gene assay. Conditions: subtype 1b Con1, Huh-7, 72 h. Format: functional, organism-based, Hepacivirus hominis. The method, boiled down:
as §1

In brackets after ≈: the same amount, converted by molar mass.

Turning to `CCOC(=O)C(C)(C)N[P@](=O)(OC[C@H]1O[C@@H](n2ccc(=O)[nH]c2=O)[C@@](F)(Br)[C@@H]1O)Oc1ccccc1`, the Drug metabolism stood at 10.7 µM in data set [1]; 8.18 µM in data set [2]; 3600 µM in data set [7]; 42.7 µM in data set [8]; 43.3 µM in [12]; 7 µM in [17]. The Drug metabolism in [18] worked out at 6.64 µM; in [20] it was 736 µM. In addition, the results for the CLint scaled in [3] and in data set [14] were 132 mL/min/kg and 123 mL/min/kg, respectively. For the same compound, the EC50 in the data set with Hepatitis C virus [4] came to 259 nM; with Hepatitis C virus [9] it was 69 nM; with Hepatitis C virus [22], 434 nM. Besides, the fraction unbound in data set [5] was found to be 0.317; in [13] it was 0.473. In addition, the fold change (FC) in data set [6] fell in the range of 5 to 6; in data set [10], 5 to 6; in [15], 30 to 40. Besides, the logD in data set [11] was 2.86. Moreover, the remaining at 4 h in [16] stood at 98%; in data set [21] it was 100%. Besides, in data set [19], the solubility is 519 µM (≈ 308 µg/mL).
